Data as given in ChEMBL document CHEMBL3992497, “Synthesis, structure-activity relationships and biological evaluation of 7-phenyl-pyrroloquinolinone 3-amide derivatives as potent antimitotic agents” (Eur J Med Chem, 2017).
pIC50: −log10 of the molar value. The source made the active and inactive calls. The calls are words filed in the database; no cut-off is given here.

Tests used:
RS4-11 = test: Antiproliferative activity against human RS4:11 cells after 72 hrs by MTT assay; format: functional; details: RS4-11, 72 h
Procedure, shortened: (§1)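 Compounds from 10 mM DMSO stocks. Cells seeded at 8 × 10^3 per well and held 18 h at 37 °C in humidified 5% CO2. Medium was then replaced with fresh medium holding graded compound concentrations, in triplicate, for 72 h at 37 °C. Viability was read by MTT. GI50 is the concentration giving 50% inhibition of proliferation. Mean ± SE of ≥3 independent dose-response experiments.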

SEM cells = test: Antiproliferative activity against human SEM cells after 72 hrs by MTT assay; format: functional; procedure, shortened: as §1
PBL [1] = test: Antiproliferative activity against human PBL after 72 hrs by MTT assay; format: cell-based
Procedure, shortened: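 PBL from healthy donors separated on a Lymphoprep gradient, washed, and held overnight at 1.0 × 10^6 cells/mL in RPMI-1640 with 10% FBS. Non-adherent resting cells resuspended at 5 × 10^5 cells/mL without PHA. Graded compound concentrations for 72 h, then MTT. Mean ± SEM of three separate experiments.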

THP-1 = test: Antiproliferative activity against human THP1 cells after 72 hrs by MTT assay; format: functional; details: THP-1, 72 h; procedure, shortened: as §1
[2] = Inhibition of bovine brain tubulin assembly preincubated for 20 mins followed by GTP addition by turbidometric method; parameters: species or system Bos taurus
Procedure, shortened: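 Varying compound concentrations pre-incubated with 10 μM bovine brain tubulin in glutamate buffer at 30 °C, then chilled to 0 °C. GTP added to 0.4 mM final, mixture warmed to 30 °C, turbidity followed at 350 nm.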

HT-29 = test: Antiproliferative activity against human HT-29 cells after 72 hrs by MTT assay; format: functional; details: HT-29, 72 h; procedure, shortened: as §1
A549 = test: Antiproliferative activity against human A549 cells after 72 hrs by MTT assay; format: functional; details: A549, 72 h; procedure, shortened: as §1
Liver [3] = test: Metabolic stability in human liver microsomes at 10 uM after 60 mins in presence of NADPH by fluorescence based HPLC analysis; format: ADME, microsome; details: 1 h
Procedure, shortened: (§2)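 Compound at 10 μM final in 0.1 M KH2PO4 pH 7.4 with 1.0 mg/mL pooled mixed-gender human liver microsomes, without or with 1 mM NADPH; buffer-only controls. Started with microsomes after 3-min equilibration and run at 37 °C for 0–60 min. Stopped with ice-cold acetonitrile, centrifuged, supernatant run on C18 HPLC with fluorescence detection (ex 344/em 493 nm). % remaining from peak area versus 0 min. Mean ± SD, n = 3–4.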

[4] = Selectivity index, ratio of IC50 for phytohematoaglutinin-stimulated human PBL to GI50 for human Jurkat cells
Procedure, shortened: (§3)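 Ratio of two 72 h MTT viability values. Healthy-donor PBL were isolated on a density gradient, rested overnight, then seeded as non-adherent cells at 5 × 10^5 cells/mL with 2.5 μg/mL PHA and exposed to graded compound concentrations. Leukemia cells were grown in RPMI-1640 with 10% FBS, seeded at 8 × 10^3 cells/well, pre-incubated 18 h at 37 °C, and dosed in triplicate.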

HeLa [5] = test: Cell cycle arrest in human HeLa cells assessed as accumulation at G2/M phase after 24 hrs by propidium iodide staining based flow cytometry; format: functional
Procedure, shortened: (§4)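 5 × 10^5 cells exposed to varying compound concentrations for 24 h. Cells collected, fixed in ice-cold 70% ethanol, and lysed in buffer with RNase A and 0.1% Triton X-100. PI-stained, then analysed by flow cytometry for phase distribution from DNA histograms. Mean of two independent experiments.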

HeLa [6] = test: Cell cycle arrest in human HeLa cells assessed as reduction in S phase at 50 to 100 nM after 24 hrs by propidium iodide staining based flow cytometry relative to control; format: functional; procedure, shortened: as §4
Bos taurus = organism: Bos taurus; test: Inhibition of [3H]colchicine binding to bovine brain tubulin at 5 uM relative to control
Procedure, shortened: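 Reaction mixtures held 1 μM tubulin, 5 μM [3H]colchicine and 5 μM test compound. Inhibition of bound radiolabel measured relative to control.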

Liver [7] = test: Drug metabolism in human liver microsomes assessed as 7-phenyl-3H-pyrrolo[3,2-f]quinolin-9(6H)-one formation at 10 uM after 60 mins by fluorescence based HPLC analysis; format: ADME, microsome; details: 1 h; procedure, shortened: as §2
Jurkat [8] = test: Antiproliferative activity against human Jurkat cells after 72 hrs by MTT assay; format: functional; procedure, shortened: as §1
Jurkat [9] = test: Induction of ROS generation in human Jurkat cells at 10 to 100 nM after 24 to 48 hrs by H2-DCFDA staining based flow cytometry; format: functional, cell-based
Procedure, shortened: (§5)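 Cells exposed for 24 or 48 h at the indicated concentrations, then loaded with H2-DCFDA. ROS read as oxidised DCF fluorescence by flow cytometry. Mean ± SEM of three independent experiments.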

[10] = Metabolic stability in human liver microsomes assessed as parent compound remaining at 10 uM after 60 mins by fluorescence based HPLC analysis; format: ADME, microsome; details: read-out: Stability; procedure, shortened: as §2
HeLa [11] = test: Antiproliferative activity against human HeLa cells after 72 hrs by MTT assay; format: functional; procedure, shortened: as §1
CCRF-CEM = test: Antiproliferative activity against human CCRF-CEM cells after 72 hrs by MTT assay; format: functional; procedure, shortened: as §1
PBL [12] = test: Antiproliferative activity against phytohematoaglutinin-stimulated human PBL after 72 hrs by MTT assay; format: cell-based
Procedure, shortened: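 Donor PBL isolated on a Lymphoprep gradient and rested overnight in RPMI-1640 with 10% FBS. Non-adherent cells resuspended at 5 × 10^5 cells/mL in growth medium with 2.5 μg/mL PHA. Graded compound concentrations added; viability by MTT at 72 h. Mean ± SEM of three separate experiments.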

MV4-11 = test: Antiproliferative activity against human MV4-11 cells after 72 hrs by MTT assay; format: functional; details: MV4-11, 72 h; procedure, shortened: as §1
HeLa [13] = test: Cell cycle arrest in human HeLa cells assessed as reduction in G1 phase at 50 to 100 nM after 24 hrs by propidium iodide staining based flow cytometry relative to control; format: functional; procedure, shortened: as §4
HeLa [14] = test: Cell cycle arrest in human HeLa cells assessed as accumulation at G2/M phase at 100 nM after 24 hrs by propidium iodide staining based flow cytometry relative to control; format: functional; procedure, shortened: as §4
HeLa [15] = test: Induction of ROS generation in human HeLa cells at 10 to 100 nM after 24 to 48 hrs by H2-DCFDA staining based flow cytometry; format: functional, cell-based; procedure, shortened: as §5
MCF7 = test: Antiproliferative activity against human MCF7 cells after 72 hrs by MTT assay; format: functional; details: MCF7, 72 h; procedure, shortened: as §1
[16] = Selectivity index, ratio of IC50 for phytohematoaglutinin-stimulated human PBL to GI50 for human CCRF-CEM cells; procedure, shortened: as §3
Jurkat [17] = test: Cell cycle arrest in human Jurkat cells assessed as accumulation at G2/M phase at 100 nM after 24 hrs by propidium iodide staining based flow cytometry relative to control; format: functional; procedure, shortened: as §4
Jurkat [18] = test: Cell cycle arrest in human Jurkat cells assessed as accumulation at G2/M phase after 24 hrs by propidium iodide staining based flow cytometry; format: functional; procedure, shortened: as §4
HL-60 = test: Antiproliferative activity against human HL60 cells after 72 hrs by MTT assay; format: functional; details: HL-60, 72 h; procedure, shortened: as §1
Jurkat [19] = test: Cell cycle arrest in human Jurkat cells assessed as accumulation at G2/M phase at 50 to 100 nM after 24 hrs by propidium iodide staining based flow cytometry; format: functional; procedure, shortened: as §4
HeLa [20] = test: Cell cycle arrest in human HeLa cells assessed as accumulation at G2/M phase at 50 to 100 nM after 24 hrs by propidium iodide staining based flow cytometry; format: functional; procedure, shortened: as §4

Row | SMILES | GI50 (RS4-11) [nM] | GI50 (SEM cells) [nM] | pIC50 (PBL [1]) | GI50 (THP-1) [nM] | pIC50 [2] | GI50 (HT-29) [nM] | GI50 (A549) [nM] | inhibition (Bos taurus) [%] | GI50 (Jurkat [8]) [nM] | Activity (Jurkat [9]) | GI50 (HeLa [11]) [nM] | GI50 (CCRF-CEM) [nM] | pIC50 (PBL [12]) | GI50 (MV4-11) [nM] | Activity (HeLa [15]) | GI50 (MCF7) [nM] | GI50 (HL-60) [nM] | also measured
1 | O=C(c1ccccc1)n1ccc2c3c(=O)cc(-c4ccccc4)[nH]c3ccc21 | 0.3 | 0.9 | 4.55 | 5 | 6.05 | 0.1 | 10 | 70 | 16 | Active | 0.2 | 12 | 4.82 | 2 | Active | 0.2 | 2 | Stability (Liver [3]): Stable; Selectivity Index [4]: 1000 - 2000; Activity (HeLa [5]): Dose-dependent effect; Activity (HeLa [6]): Active; Drug metabolism (Liver [7]): Metabolite_Detected; remaining at 1 h, 10 µM [10]: > 60%; Activity (HeLa [13]): Active; Activity (HeLa [14]): >50%; Selectivity Index [16]: 1000 - 2000; Activity (Jurkat [17]): >50%; Activity (Jurkat [18]): Dose-dependent effect
2 | CS(=O)(=O)n1ccc2c3c(=O)cc(-c4ccccc4)[nH]c3ccc21 | 18 | 23 | < 4.00 | 92 | 5.92 | 7 | 3 | 42 | 34 | Active | 36 | 42 | < 4.00 | 49 | Active | 152 | 215 | Activity (Jurkat [19]): Active; Activity (HeLa [20]): Active
3 | O=c1cc(-c2ccccc2)[nH]c2ccc3c(ccn3S(=O)(=O)c3ccc(C(F)(F)F)cc3)c12 | 147 | 33 | – | 42 | 5.62 | 23 | 63 | 29 | 81 | – | 22 | 32 | – | 86 | – | 5 | 39 | –
4 | O=C(C1CC1)n1ccc2c3c(=O)cc(-c4ccccc4)[nH]c3ccc21 | 0.1 | 0.4 | – | 74 | – | 1 | 9 | – | 0.3 | – | 1.6 | 17 | – | 19 | – | 5 | 2 | –
5 | CS(=O)(=O)N1CCc2cc3[nH]c(-c4ccccc4)cc(=O)c3cc21 | > 10000 | > 10000 | – | > 10000 | – | > 10000 | > 10000 | – | > 10000 | – | 7640 | > 10000 | – | > 10000 | – | > 10000 | > 10000 | –
6 | O=C(NC1CC1)n1ccc2c3c(=O)cc(-c4ccccc4)[nH]c3ccc21 | 27 | 11 | – | 66 | 5.66 | 255 | 171 | 18 | 145 | – | 212 | 92 | – | 85 | – | 96 | 155 | –
